Twelve compounds from ChEMBL document CHEMBL4152387, “Discovery of a Potent Grp94 Selective Inhibitor with Anti-Inflammatory Efficacy in a Mouse Model of Ulcerative Colitis” (J Med Chem, 2018) can be followed below.

Bounds are passed on as bounds.

Data set [1] deals with T1, Heat shock protein HSP 90-alpha (Homo sapiens, UniProt P07900). Briefly: Inhibition of human recombinant HSP90alpha expressed in Escherichia coli by fluorescence polarization assay. (Fluorescence polarisation rises when a labelled molecule tumbles more slowly, as on binding a larger partner.)
The species entered for data set [2] is Homo sapiens. Briefly: Selectivity ratio of IC50 for inhibition of human recombinant HSP90alpha expressed in Escherichia coli by fluorescence polarization assay to IC50 for inhibition of GRP94 (unknown origin).
Data set [3] addresses Endoplasmin (Homo sapiens, UniProt P14625). As to the kind of experiment: Binding affinity to GRP94 N-domain (unknown origin).
Data set [4] concerns the target T1, Heat shock protein HSP 90-alpha. As to the kind of experiment: Inhibition of HSP90alpha in human PANC1 cells assessed as up-regulation of Hsp70 at 1 uM after 36 hrs by Western blot analysis. In kind it is cell-based. The method, boiled down: (§1)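 Panc-1 cells treated 36 h; total protein lysate with protease/phosphatase inhibitors; equal protein by BCA on SDS-PAGE, PVDF, Western blot for Hsp70 and Akt, β-actin loading control; AT13387 reference.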
A general note: Immunoblotting shows a protein as a band on a membrane.

Data set [5] shares this target. Briefly: Inhibition of HSP90alpha in human PANC1 cells assessed as akt degradation at 1 uM after 36 hrs by Western blot analysis. It counts as cell-based. The method, boiled down: as §1
Data set [6] in a line: Inhibition of FITC-geldanamycin binding to dog GST-tagged GRP94 N41 deletion mutant (69 to 337 residues) expressed in Escherichia coli BL21star (DE3) after 4 hrs by GM-FITC-based FP assay. Details: species or system Canis lupus familiaris; call rule not given here.
For data set [7], the species on record is Canis lupus familiaris. As to the kind of experiment: Inhibition of FITC-geldanamycin binding to dog GST-tagged GRP94 N41 deletion mutant (69 to 337 residues) expressed in Escherichia coli BL21star (DE3) at 100 uM after 4 hrs by FP assay relative to control.
Data set [8] has as its target Heat shock protein HSP90 (Homo sapiens, UniProt P07900+P08238). As to the kind of experiment: Inhibition of FITC-geldanamycin binding to human His-tagged HSP90alpha N-terminal domain (1 to 236 residues) expressed in Escherichia coli BL21star (DE3) after 4 hrs by FP assay relative to control.
The target of data set [9] is T1, Heat shock protein HSP 90-alpha. As to the kind of experiment: Inhibition of FITC-geldanamycin binding to HSP90alpha (unknown origin) incubated for 5 hrs by fluorescence polarization assay.
Data set [10] addresses Endoplasmin (Canis lupus familiaris, UniProt P41148). Briefly: Inhibition of FITC-geldanamycin binding to canine GRP94 incubated for 5 hrs by fluorescence polarization assay.
Data set [11] has as its target T1, Heat shock protein HSP 90-alpha. As to the kind of experiment: Inhibition of FITC-geldanamycin binding to human His-tagged HSP90alpha N-terminal domain (1 to 236 residues) expressed in Escherichia coli BL21star (DE3) at 100 uM after 4 hrs by FP assay relative to control. The gist of the method: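 Hsp90αN (15 nM final) with GM-FITC (6 nM final) and compound in HEPES/KCl/MgCl2 buffer pH 7.4 with NP40, DTT, BGG; 4 h at 4 °C in dark; FP at ex 485/em 535 nm; inhibition computed against GM-FITC-only and protein-plus-probe controls; n = 3.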

Sequence of Endoplasmin (Canis lupus familiaris, UniProt P41148) (P41148 whole entry, the tested form may be a part): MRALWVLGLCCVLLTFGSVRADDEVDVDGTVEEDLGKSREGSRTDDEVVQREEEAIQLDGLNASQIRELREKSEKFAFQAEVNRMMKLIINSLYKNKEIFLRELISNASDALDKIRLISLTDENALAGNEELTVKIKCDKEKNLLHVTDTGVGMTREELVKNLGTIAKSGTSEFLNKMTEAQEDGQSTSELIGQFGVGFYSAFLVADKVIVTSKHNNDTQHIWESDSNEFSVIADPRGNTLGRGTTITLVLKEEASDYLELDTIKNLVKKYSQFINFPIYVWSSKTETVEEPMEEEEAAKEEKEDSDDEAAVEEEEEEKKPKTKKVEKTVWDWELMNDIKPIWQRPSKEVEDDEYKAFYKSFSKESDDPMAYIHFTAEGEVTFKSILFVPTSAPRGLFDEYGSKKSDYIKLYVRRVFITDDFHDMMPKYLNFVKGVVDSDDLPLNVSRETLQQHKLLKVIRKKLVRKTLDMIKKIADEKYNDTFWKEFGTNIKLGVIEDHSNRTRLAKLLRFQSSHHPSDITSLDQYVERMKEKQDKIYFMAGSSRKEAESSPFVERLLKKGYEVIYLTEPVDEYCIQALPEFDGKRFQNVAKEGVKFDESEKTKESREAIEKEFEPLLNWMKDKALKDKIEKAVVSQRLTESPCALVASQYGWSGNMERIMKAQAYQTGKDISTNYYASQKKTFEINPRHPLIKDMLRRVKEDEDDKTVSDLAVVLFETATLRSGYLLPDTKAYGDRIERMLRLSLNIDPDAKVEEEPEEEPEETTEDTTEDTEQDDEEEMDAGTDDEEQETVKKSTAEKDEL
Sequence of Endoplasmin (Homo sapiens, UniProt P14625) (P14625 whole entry): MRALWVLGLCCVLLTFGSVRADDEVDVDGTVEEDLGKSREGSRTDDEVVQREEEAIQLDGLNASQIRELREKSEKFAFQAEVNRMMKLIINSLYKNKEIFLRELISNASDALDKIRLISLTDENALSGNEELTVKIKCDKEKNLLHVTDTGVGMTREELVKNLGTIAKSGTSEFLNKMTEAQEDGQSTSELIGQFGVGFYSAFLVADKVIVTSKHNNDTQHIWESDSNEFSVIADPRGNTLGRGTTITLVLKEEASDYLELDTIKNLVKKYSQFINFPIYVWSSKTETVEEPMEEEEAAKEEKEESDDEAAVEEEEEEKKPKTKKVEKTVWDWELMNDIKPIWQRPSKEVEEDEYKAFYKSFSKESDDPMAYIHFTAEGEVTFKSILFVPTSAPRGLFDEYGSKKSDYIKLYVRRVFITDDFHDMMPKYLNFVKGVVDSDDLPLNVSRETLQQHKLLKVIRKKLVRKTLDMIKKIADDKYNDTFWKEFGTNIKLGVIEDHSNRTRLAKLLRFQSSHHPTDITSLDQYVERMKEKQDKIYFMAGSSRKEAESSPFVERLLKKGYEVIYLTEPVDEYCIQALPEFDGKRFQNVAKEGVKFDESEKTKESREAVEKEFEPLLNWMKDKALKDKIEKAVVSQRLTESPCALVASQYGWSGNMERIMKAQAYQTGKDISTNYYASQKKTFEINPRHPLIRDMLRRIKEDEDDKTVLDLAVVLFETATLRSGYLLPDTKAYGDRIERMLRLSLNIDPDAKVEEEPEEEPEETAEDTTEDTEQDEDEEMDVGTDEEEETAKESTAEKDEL

As usually defined, the IC50 is the concentration that gives 50% inhibition. Regarding `C#CCCCn1cnc(N)c2nc(Sc3ccc(C)cc3C)nc1-2`, the figures for the IC50 in [1] and in [3] were more than 250000 nM and 11800 nM, respectively. Moreover, in data set [2], the Ratio IC50 was more than 21.

The inhibition is how much of the control response was suppressed. Read a high inhibition as a response far below the control. With `CC(C)c1cc(C(=O)N2Cc3ccc(CN4CCN(C)CC4)cc3C2)c(O)cc1O` [ONALESPIB], the “inhibition (INH)” value in data set [4] and in data set [5] was “Active” in each case. In addition, the IC50 stood at 20 nM in data set [6] and 22 nM in [8]. In [7], this compound displayed an inhibition of 100%.

Broadly, the Kd is a measure of binding affinity in units of concentration. A lower Kd goes with higher affinity. For the compound `COC(=O)c1c(O)cc(O)c(Cl)c1CCC(=O)NC1=CC(=O)C(OC)=CC1=O`, the dissociation constant (Kd) in data set [9] came to 870 nM; in data set [10], 520 nM.

On to `Cc1ccc(-c2ccc(N[C@H]3CC[C@H](O)CC3)c(C(N)=O)c2)cc1C`, for which the “inhibition (INH)” value in [11] is reported as “Not Active”. The compound also had an IC50 in data set [6] of 710 nM. The same compound returned an inhibition in data set [7] of 100%.

`CCOc1ccc(-c2ccc(N[C@H]3CC[C@H](O)CC3)c(C(N)=O)c2)cc1`: the “inhibition (INH)” value in data set [11] is on record as “Not Active”. This compound gave a concentration for half-maximal inhibition (IC50) in data set [6] of 490 nM. Further, the inhibition in [7] was determined as 100%.

With `CC(C)(C)c1ccc(-c2ccc(N[C@H]3CC[C@H](O)CC3)c(C(N)=O)c2)cc1`, in data set [11], the “inhibition (INH)” value is “Not Active”. Besides, the half-inhibitory concentration (IC50) in data set [6] is 790 nM. The inhibition in [7] stood at 100%.

Turning to `CC[C@H](C)[C@H](N)C(=O)N1CCC(Nc2ccc(-c3ccc(C(C)C)cc3)cc2C(N)=O)CC1`, the “inhibition (INH)” value in [11] was “Not Active”. The compound also yielded an IC50 in data set [6] of 470 nM. The compound also showed an inhibition in [7] of 92%.

Regarding `Cc1cc(C)cc(-c2ccc(N[C@H]3CC[C@H](O)CC3)c(C(N)=O)c2)c1`, the “inhibition (INH)” value in [11] is “Not Active”. Moreover, in data set [6], the IC50 is 19700 nM. In [7], this compound had an inhibition of 72%.

Turning to `Cc1cccc(C)c1-c1ccc(N[C@H]2CC[C@H](O)CC2)c(C(N)=O)c1`, the “inhibition (INH)” value in data set [11] is recorded as “Not Active”. Moreover, the IC50 in data set [6] was 1420 nM. The same compound came in with an inhibition in data set [7] of 100%.

Turning to `Cc1cc(C)c(-c2ccc(N[C@H]3CC[C@H](O)CC3)c(C(N)=O)c2)c(C)c1`, the “inhibition (INH)” value in data set [11] was “Not Active”. In addition, the IC50 in [6] stood at 1110 nM. In data set [7], this compound had an inhibition of 100%.

Take `COCCNc1ccc(-c2ccc(C(C)C)cc2)cc1C(N)=O`: in data set [11], the “inhibition (INH)” value was “Not Active”. In data set [6], this compound yielded an IC50 of 930 nM. In addition, the inhibition in [7] was found to be 96%.

Consider `CCc1ccc(-c2ccc(N[C@H]3CC[C@H](O)CC3)c(C(N)=O)c2)cc1`, for which, in data set [11], the “inhibition (INH)” value was “Not Active”. In addition, the concentration for half-maximal inhibition (IC50) in [6] was determined as 7 nM. This compound also gave an inhibition in data set [7] of 100%.
